Assay results: paper PMC2932756 (Chemico-biological interactions, 2010)

What was measured:
[1] = tested on: tyrosinase; experiment: Tyrosinase mediated GSH depletion assay; format: biochemical, Mushroom; settings: for Tyrosinase GSH depletion (2 h): 100 μM phenolic agent, 200 μM GSH, tyrosinase/O2, 37 °C
[2] = tested on: SK-MEL-28 melanoma cells; experiment: MTT cell viability assay, IC50; format: cell-based, human
[3] = Partition coefficient, distribution coefficient and water solubility
[4] = no reference given; cited from earlier work
[5] = tested on: prostate (PC-3) cells; experiment: MTT cell viability assay, PC-3; format: cell-based, human; settings: CAPE 15 μM, 48 h
Procedure, shortened: (§1)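 24-well plates, 40,000 cells/well (SK-MEL-5 4,000/well) in 400 μL medium with 10% FBS, 24 h adhesion. Media: MEM Alpha for SK-MEL-5, MeWo and C32; DMEM for B16-F0 and B16-F10; McCoy's 5A for Saos-2; Leibovitz's L-15 for SW-620; RPMI for PC-3. Test compound 15 μM for 48 h; MTT 4 h, DMSO solubilisation for 2 h in the dark, A570. Viability relative to each line's untreated control.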

[6] = tested on: oral cancer cells; settings: read-out: IC50, cytotoxicity; 48 h; cited from earlier work
[7] = tested on: SK-MEL-28 melanoma cells; experiment: Apoptosis assay; format: cell-based, human; settings: CAPE 15 μM, 48 h
Procedure, shortened: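 SK-MEL-28 cells seeded at 160,000/well in 6-well plates in MEM and left overnight to attach; some wells transfected with tyrosinase shRNA3 or non-specific shRNA for 24 h. Treated with test compound 15 μM (controls 1% DMSO) for 48 h. Cells detached with versene, washed in PBS, pelleted, stained with annexin V-FITC plus PI in binding buffer for 15 min. Flow cytometry on 10,000 events; annexin+ cells (PI− or PI+) counted apoptotic; triplicates.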

[8] = tested on: SK-MEL-28 cells; experiment: Mitochondrial membrane potential; format: cell-based, human
Procedure, shortened: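 SK-MEL-28 cells seeded at 160,000/well in 6-well plates in MEM and left overnight; cyclosporin A 15 μM or ethylenediamine 1 mM added 24 h before test compound (15-50 μM; controls 1% DMSO). After 48 h, TMRM added for 30 min at 37 °C in the dark. Cells detached with versene, pelleted, resuspended in PBS. Flow cytometry on 10,000 events; arithmetic mean fluorescence, triplicates.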

[9] = tested on: human leukemia HL-60 cells; settings: read-out: IC50, growth arrest; 48 h; cited from earlier work
[10] = tested on: B16-F10 melanoma cells; experiment: MTT cell viability assay, B16-F10; format: cell-based, murine; settings: CAPE 15 μM, 48 h
Procedure, shortened: as §1

[11] = tested on: CYP2E1 induced rat liver microsomes; experiment: GSH depletion by rat liver P450 microsomal preparation/NADPH/O2; settings: CYP2E1 pyrazole induced microsomes, 2 h incubation
[12] = UV-VIS spectroscopy, stability of CAPE alone in solution; format: physicochemical; settings: CAPE 100 μM alone, phosphate buffer pH 7.4
Procedure, shortened: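 Test compound 100 μM alone in 0.1 M phosphate buffer, pH 7.4, containing 1 mM DETAPAC; UV-visible spectrum recorded as the no-enzyme control for spectra of enzymatic oxidation, which were taken every two minutes.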

[13] = tested on: osteosarcoma (Saos-2) cells; experiment: MTT cell viability assay, Saos-2; format: cell-based, human; settings: CAPE 15 μM, 48 h
Procedure, shortened: as §1

[14] = tested on: melanocytic SK-MEL-28 cells; experiment: Intracellular GSH measurement, SK-MEL-28; format: cell-based, human; settings: 2 h
Procedure, shortened: (§2)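 Cells from 90-95% confluent cultures seeded at 1 million cells/mL in MEM Alpha with 10% FBS in 24-well plates, 3 h at 37 °C, then given 1 mL medium with test compound (15-200 μM) for 1, 2 or 3 h. Detached with trypsin-EDTA, lysed with 3% sulphosalicylic acid, spun at 14,000 rpm and 4 °C for 10 min; supernatant diluted 10-fold. GSH by DTNB/NADPH (0.3 mM)/GSSG reductase recycling, A405 every 30 s over 4 min.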

[15] = tested on: amelanotic C32 melanoma cells; experiment: Reactive oxygen species; format: cell-based, human; settings: CAPE 15-300 μM
Procedure, shortened: (§3)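 Cells seeded at 40,000/well in black 96-well plates, 24 h at 37 °C. Medium replaced with 2′,7′-dichlorofluorescein diacetate, then test compound added; fluorescence read from the moment of addition (ex 485, em 535 nm). In SK-MEL-28 only: dicoumarol 10 μM, 1-bromoheptane 75 μM, cyclosporin A 15 μM or trifluoperazine 15 μM included. Six replicates averaged.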

[16] = tested on: B16-F0 melanoma cells; experiment: MTT cell viability assay, B16-F0; format: cell-based, murine; settings: CAPE 15 μM, 48 h
Procedure, shortened: as §1

[17] = tested on: MeWo melanoma cells; experiment: MTT cell viability assay, MeWo; format: cell-based, human; settings: CAPE 15 μM, 48 h
Procedure, shortened: as §1

[18] = tested on: amelanotic C32 melanoma cells; experiment: Intracellular GSH measurement, C32; format: cell-based, human; settings: 2 h
Procedure, shortened: as §2

[19] = biological target: T1, horseradish peroxidase (HRP) (Armoracia rusticana, UniProt P00433); experiment: Rate of AA and NADH oxidation by HRP/H2O2; format: biochemical
T1 sequence (P00433 31-338 limits assumed): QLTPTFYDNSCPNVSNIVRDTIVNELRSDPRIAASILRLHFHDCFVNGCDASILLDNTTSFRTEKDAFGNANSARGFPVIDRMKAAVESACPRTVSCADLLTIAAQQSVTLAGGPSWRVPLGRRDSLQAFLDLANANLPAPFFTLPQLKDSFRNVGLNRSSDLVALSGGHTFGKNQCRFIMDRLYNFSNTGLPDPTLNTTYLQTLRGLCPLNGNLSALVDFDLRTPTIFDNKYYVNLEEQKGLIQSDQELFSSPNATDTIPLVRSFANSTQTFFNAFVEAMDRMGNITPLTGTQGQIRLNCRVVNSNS

[20] = tested on: SK-MEL-28 cells; experiment: MTT assay in tyrosinase shRNA transfected SK-MEL-28 cells; format: cell-based, human; settings: CAPE 15 μM, 48 h
Procedure, shortened: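 SK-MEL-28 cells seeded at 160,000/well in 6-well plates; after 24 h transfected with tyrosinase shRNA clone (FuGENE6). 24 h later, untransfected, tyrosinase-shRNA and non-specific shRNA cells given test compound 15 μM for a further 48 h. Viability by MTT: 4 h with dye, DMSO solubilisation for 2 h at room temperature in the dark, A570. Three experiments averaged.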

[21] = tested on: amelanotic C32 cells; experiment: MTT cell viability assay, C32; format: cell-based, human; settings: CAPE 15 μM, 48 h
Procedure, shortened: as §1

[22] = tested on: tyrosinase; experiment: Rate of AA and NADH oxidation by tyrosinase/O2; format: biochemical, Mushroom
[23] = tested on: SK-MEL-28 melanoma cells; experiment: MTT assay using biochemical modulators in SK-MEL-28 melanoma cells; format: cell-based, human; settings: 48 h
Procedure, shortened: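 SK-MEL-28 cells in MEM Alpha with 10% FBS, 40,000/well in 24-well plates, 24 h to adhere. DMSO-dissolved modulators (1-bromoheptane 75 μM, dicoumarol 10 μM, cyclosporin A 15 μM, trifluoperazine 15 μM) added 20 min before test compound. Viability by MTT 48 h after compound addition: 4 h with dye, DMSO solubilisation for 2 h in the dark, A570.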

[24] = tested on: SV40 transformed keratinocytes; settings: read-out: IC50, inhibition of proliferation; 48 h; cited from earlier work
[25] = tested on: melanocytic SK-MEL-28 melanoma cells; experiment: Reactive oxygen species; format: cell-based, human
Procedure, shortened: as §3

[26] = tested on: amelanotic SK-MEL-24 cells; experiment: MTT cell viability assay, SK-MEL-24; format: cell-based, human; settings: CAPE 15 μM, 48 h
[27] = tested on: colorectal adenocarcinoma (SW-620) cells; experiment: MTT cell viability assay, SW-620; format: cell-based, human; settings: CAPE 15 μM, 48 h
Procedure, shortened: as §1

[28] = tested on: SK-MEL-5 melanoma cells; experiment: MTT cell viability assay, SK-MEL-5; format: cell-based, human; settings: CAPE 15 μM, 48 h
Procedure, shortened: as §1

## O=C(O)C=Cc1ccc(O)cc1 [4-HCA, 4-hydroxycinnamic acid]
[1]
  Tyrosinase GSH depletion (2 h): 16±3%
[2]; MTT assay, 48 h incubation
  LD50 (day 2) SK-MEL-28: 4.4 mM

## O=C(O)CCc1ccc(O)cc1 [4-HPP, 4-hydroxypropionic acid]
[1]
  Tyrosinase GSH depletion (2 h): 42±2%
[2]; MTT assay, 48 h incubation
  LD50 (day 2) SK-MEL-28: 1.5 mM

## O=C(O)/C=C/c1ccc(O)c(O)c1 [CA, caffeic acid]
[3]; from LogW
  water solubility relative to CAPE: 45 fold
[3]; pH 7.4
  ionized at physiological pH: more than 99%
[1]
  Tyrosinase GSH depletion (2 h): 200±6%
[4]
  pKa value of the carboxylic moiety: 4.62
[2]; MTT assay, 48 h incubation
  LD50 (day 2) SK-MEL-28: 2.3 mM

## O=C(/C=C/c1ccc(O)c(O)c1)OCCc1ccccc1 [CAPE, Caffeic Acid Phenylethyl Ester]
[3]; pH 7.4
  ionized at physiological pH: not significantly ionized
  lipid solubility relative to caffeic acid (antilog LogD): 40,000 fold
[1]
  Tyrosinase GSH depletion (2 h): 82±6%
[1]; 2 h incubation
  GSH depleted per mole of CAPE, tyrosinase/O2: 0.8 mole GSH per mole of CAPE
[5]
  cell viability: 88±3%
[6]
  IC50: 75 µM
[7]
  apoptotic cell death: 12.5±0.7%
  increase in apoptotic cell death in comparison to untreated control cells: 2.5 fold
[8]; CAPE 15 μM
  decrease in mitochondrial membrane potential: 17±1%
[8]; CAPE 15 μM + CS 15 μM
  decrease in mitochondrial membrane potential in the presence of CS: 8±1%
[8]; CAPE 15 μM + ethylenediamine 1 mM
  decrease in mitochondrial membrane potential in the presence of ethylenediamine: 4±1%
[8]; CAPE 30 μM
  decrease in mitochondrial membrane potential: 20±2%
[8]; CAPE 30 μM + CS 15 μM
  decrease in mitochondrial membrane potential in the presence of CS: 12±1%
[8]; CAPE 30 μM + ethylenediamine 1 mM
  decrease in mitochondrial membrane potential in the presence of ethylenediamine: 10±1%
[9]
  IC50: 2.5 µM
[10]
  cell viability: 60±4%
[11]
  GSH depleted per mole of CAPE, rat liver microsomes: 0.5 mole GSH per one mole of CAPE
[12]
  stability of spectrum in solution (auto-oxidation): stable
[13]
  cell viability: 90±6%
[14]; CAPE 15 μM
  intracellular GSH depleted: 11±4%
[14]; CAPE 50 μM
  intracellular GSH depleted: 19±2%
[14]; CAPE 100 μM
  intracellular GSH depleted: 26±1%
[14]; CAPE 200 μM
  intracellular GSH depleted: 54±1%
[15]
  ROS formation: no significant ROS was formed
[16]
  cell viability: 58±6%
[17]
  cell viability: 51±6%
[18]; CAPE 15 μM
  intracellular GSH depleted: 3±2%
[18]; CAPE 50 μM
  intracellular GSH depleted: 10±2%
[18]; CAPE 100 μM
  intracellular GSH depleted: 13±3%
[18]; CAPE 200 μM
  intracellular GSH depleted: 24±2%
[19]; HRP 2 μM, H2O2 100 μM
  Rate of NADH oxidation by HRP/H2O2: 867 μM (AA and NADH depletion)/CAPE (μM)/HRP (μM)/min
[19]; with GSH
  Rate of AA oxidation by HRP/H2O2 in the presence of GSH: 10 μM GSH depletion/CAPE (μM)/HRP (μM)/min
  Rate of NADH oxidation by HRP/H2O2 in the presence of GSH: 5 μM GSH depletion/CAPE (μM)/HRP (μM)/min
[20]
  cell viability, tyrosinase shRNA transfected cells: 87±5%
  cell viability, untransfected cells: 43±6%
[21]
  cell viability: 86±4%
[22]; CAPE 100 μM, tyrosinase 5 U/mL, NADH 200 μM, pH 7.4
  Rate of NADH oxidation by tyrosinase/O2: 10 nM (AA and NADH depletion)/CAPE (μM)/tyrosinase (U/mL)/min
[22]; with GSH 200 μM
  Rate of NADH oxidation by tyrosinase/O2 in the presence of GSH: 0.08 nM GSH depletion/CAPE (μM)/tyrosinase (U/mL)/min
[23]; CAPE 7.5 μM + BH 75 μM
  increase of CAPE toxicity by 1-bromoheptane (BH): 26%
[23]; CAPE 7.5 μM + dicoumarol 10 μM
  enhancement of CAPE toxicity by dicoumarol: 39%
[23]; CAPE 30 μM
  viability, CAPE incubated alone: 23±2%
[24]
  IC50: 7 µM
[25]; BH 75 μM
  ROS formation, CAPE + BH: 11±2 fold
[25]; CAPE 15 μM + TF 15 μM, 40 min
  ROS formation, CAPE + TF: 5±1 fold
[25]; CAPE 15 μM, 40 min
  ROS formation, CAPE alone: 8±1 fold
[25]; CAPE 15-300 μM, various time points
  ROS formation: concentration- and time-dependent escalation in ROS formation
[25]; CS 15 μM
  ROS formation, CAPE + CS: 4±1 fold
[25]; DC 10 μM
  ROS formation, CAPE + DC: 12±2 fold
[2]; MTT assay, 48 h incubation
  LD50 (day 2) SK-MEL-28 / IC50 (48 h): 15 µM
[2]; SK-MEL-28
  toxicity relative to caffeic acid, based on IC50 (48 h): 153 fold
[26]
  cell viability: 81±7%
[27]
  cell viability: 89±3%
[28]
  cell viability: 57±3%
